According to ChEMBL document CHEMBL1135410, “Adenine nucleotide analogues locked in a Northern methanocarba conformation: enhanced stability and potency as P2Y(1) receptor agonists” (J Med Chem, 2002):
Active and inactive are the calls of the source. No cut-off for these calls is given here.

Columns and labels:
[1] = target: T1, P2Y purinoceptor 1 (Homo sapiens, UniProt P47900); test: Accumulation of inositol phosphate in 1321N1 astrocytoma cells expressing human P2Y1 purinoceptor; format: cell-based
Procedure, shortened: (§1)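 Inositol phosphate accumulation measured in 1321N1 human astrocytoma cells stably expressing human P2Y1, P2Y2, P2Y4 or P2Y11 receptor. Full concentration–effect curves, repeated in at least three separate experiments run in duplicate or triplicate. EC50 from four-parameter logistic fit. Relative efficacy (%) taken against a maximal effective concentration of UTP or UDP in the same experiment.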

[2] = target: P2Y purinoceptor 1 (Meleagris gallopavo, UniProt P49652); test: Activation of Purinoceptor P2Y1-mediated phospholipase C in turkey erythrocyte membranes; format: cell membranes
Procedure, shortened: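 Turkey erythrocytes labelled 18–24 h at 37 °C with 2-[3H]myo-inositol in inositol-free DMEM. Total [3H]inositol phosphates separated by anion exchange. EC50 from four-parameter logistic fit, at least three experiments.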

[3] = target: T2, P2Y purinoceptor 2 (Homo sapiens, UniProt P41231); test: (§2) Agonist activity by measuring inositol phosphate accumulation in 1321N1 human astrocytoma cells stably expressing human P2Y purinoceptor 2; format: functional; procedure, shortened: as §1
[4] = target: T1, P2Y purinoceptor 1; test: Agonist activity by measuring inositol phosphate accumulation in 1321N1 human astrocytoma cells stably expressing human P2Y purinoceptor 1; No effect as either agonist or antagonist at 10 uM; format: functional; procedure, shortened: as §1
[5] = target: P2Y purinoceptor 1 (Meleagris gallopavo) (UniProt P49652); test: Agonist activity by measuring Purinoceptor P2Y1-promoted phospholipase C activity in turkey erythrocyte membranes; No effect as either agonist or antagonist at 10 uM; format: functional, cell membranes
Procedure, shortened: (§3)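 Turkey erythrocytes labelled 18–24 h at 37 °C with 2-[3H]myo-inositol in inositol-free DMEM. Ghosts (about 175 μg protein) incubated 5 min at 30 °C in pH 7.0 Hepes/KCl buffer with EGTA, CaCl2 and MgSO4, plus 1 μM GTPγS and the agonist. Total [3H]inositol phosphates separated by anion exchange. EC50 from four-parameter logistic fit, at least three experiments.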

[6] = target: T2, P2Y purinoceptor 2; test: Agonist activity by measuring inositol phosphate accumulation in 1321N1 human astrocytoma cells stably expressing human P2Y purinoceptor 2; No effect as either agonist or antagonist at 10 uM; format: functional
[7] = species: Rattus norvegicus; test: Hydrolysis rate of compound as substrate of purified recombinant rat Ecto-5'-nucleotidase; format: functional; set-up: scale not given: the % may be the effect or the level left
Procedure, shortened: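 Purified baculovirus-expressed rat ecto-5′-nucleotidase (0.5 μg) incubated 10 min at 37 °C with 100 μM (final) substrate in Tris-buffered saline containing 0.4 mM MgCl2, pH 7.4. Reaction stopped with 5% TCA. Released inorganic phosphate measured by the Lanzetta method. Activity expressed relative to AMP (100%). Two experiments, each in duplicate.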

[8] = target: P2Y purinoceptor 1 (Meleagris gallopavo) (UniProt P49652); test: Agonist activity by measuring Purinoceptor P2Y1-promoted phospholipase C activity in turkey erythrocyte membranes; NE means no effect.; format: functional, cell membranes; procedure, shortened: as §3
[9] = target: T3, P2Y purinoceptor 11 (Homo sapiens) (UniProt Q96G91); test: Agonist activity by measuring inositol phosphate accumulation in 1321N1 human astrocytoma cells stably expressing human P2Y purinoceptor 11; No effect as either agonist or antagonist at 10 uM; format: functional; procedure, shortened: as §1
T3 sequence (whole entry): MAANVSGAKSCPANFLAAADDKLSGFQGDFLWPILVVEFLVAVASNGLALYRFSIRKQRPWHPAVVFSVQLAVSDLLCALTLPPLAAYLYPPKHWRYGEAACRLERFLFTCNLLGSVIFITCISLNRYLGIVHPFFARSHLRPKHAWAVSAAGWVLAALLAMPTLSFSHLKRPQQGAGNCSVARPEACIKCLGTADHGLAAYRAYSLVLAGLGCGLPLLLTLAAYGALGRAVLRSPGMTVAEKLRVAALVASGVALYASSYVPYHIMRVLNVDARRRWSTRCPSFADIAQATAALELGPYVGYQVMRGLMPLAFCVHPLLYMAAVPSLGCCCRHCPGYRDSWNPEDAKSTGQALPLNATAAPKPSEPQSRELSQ

[10] = target: P2Y purinoceptor 4 (Homo sapiens) (UniProt P51582); test: Agonist activity by measuring the agonist potencies of the corresponding ribose- containing nucleotides, for the receptor subtype human P2Y purinoceptor 4; No effect as either agonist or antagonist at 10 uM; format: functional; procedure, shortened: as §1
[11] = target: T2, P2Y purinoceptor 2; test: as §2; format: functional; procedure, shortened: as §1; remark: listed apart in the source
[12] = target: P2Y purinoceptor 4 (Homo sapiens) (UniProt P51582); test: Agonist activity by measuring inositol phosphate accumulation in 1321N1 human astrocytoma cells stably expressing human P2Y purinoceptor 4; No effect as either agonist or antagonist at 10 uM; format: functional; procedure, shortened: as §1
[13] = target: T2, P2Y purinoceptor 2; test: Agonist activity by measuring inositol phosphate accumulation in 1321N1 human astrocytoma cells stably expressing human P2Y purinoceptor 2r; No effect as either agonist or antagonist at 10 uM; format: functional; procedure, shortened: as §1
[14] = target: T4, Ectonucleoside triphosphate diphosphohydrolase 1 (Rattus norvegicus) (UniProt P97687); test: Hydrolysis rate as substrate of rat Ectonucleoside triphosphate diphosphohydrolase 1 (NTPDase 1) (Ecto-apyrase); set-up: scale not given: the % may be the effect or the level left
T4 sequence (whole entry): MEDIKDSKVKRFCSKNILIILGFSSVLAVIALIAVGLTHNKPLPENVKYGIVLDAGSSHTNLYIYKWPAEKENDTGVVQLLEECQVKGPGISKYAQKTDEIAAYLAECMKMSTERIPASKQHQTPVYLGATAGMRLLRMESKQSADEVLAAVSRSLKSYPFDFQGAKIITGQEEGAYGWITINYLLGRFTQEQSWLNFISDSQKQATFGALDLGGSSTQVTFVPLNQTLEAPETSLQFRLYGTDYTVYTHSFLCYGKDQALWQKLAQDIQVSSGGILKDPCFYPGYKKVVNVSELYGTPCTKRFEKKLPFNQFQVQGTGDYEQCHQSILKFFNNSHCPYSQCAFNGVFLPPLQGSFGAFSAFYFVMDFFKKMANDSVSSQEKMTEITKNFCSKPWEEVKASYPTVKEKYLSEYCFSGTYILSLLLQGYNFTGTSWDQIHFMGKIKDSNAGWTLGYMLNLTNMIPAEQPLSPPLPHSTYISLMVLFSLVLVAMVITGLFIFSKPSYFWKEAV
Procedure, shortened: (§4)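 Intact CHO cells stably expressing rat NTPDase1 or NTPDase2, seeded 24 h before assay. Incubated at 37 °C in Hepes-buffered saline, pH 7.4, with nucleotide substrate. Supernatant aliquots taken over time and analysed by HPLC at 260 nm. Rate expressed relative to ATP (100%). Nontransfected CHO cells served as control. Two experiments, each in duplicate.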

[15] = target: T5, Ectonucleoside triphosphate diphosphohydrolase 2 (Rattus norvegicus) (UniProt O35795); test: Hydrolysis rate as substrate of rat Ectonucleoside triphosphate diphosphohydrolase 2 (NTPDase 2) (Ecto-apyrase); set-up: scale not given: the % may be the effect or the level left; procedure, shortened: as §4
T5 sequence (whole entry): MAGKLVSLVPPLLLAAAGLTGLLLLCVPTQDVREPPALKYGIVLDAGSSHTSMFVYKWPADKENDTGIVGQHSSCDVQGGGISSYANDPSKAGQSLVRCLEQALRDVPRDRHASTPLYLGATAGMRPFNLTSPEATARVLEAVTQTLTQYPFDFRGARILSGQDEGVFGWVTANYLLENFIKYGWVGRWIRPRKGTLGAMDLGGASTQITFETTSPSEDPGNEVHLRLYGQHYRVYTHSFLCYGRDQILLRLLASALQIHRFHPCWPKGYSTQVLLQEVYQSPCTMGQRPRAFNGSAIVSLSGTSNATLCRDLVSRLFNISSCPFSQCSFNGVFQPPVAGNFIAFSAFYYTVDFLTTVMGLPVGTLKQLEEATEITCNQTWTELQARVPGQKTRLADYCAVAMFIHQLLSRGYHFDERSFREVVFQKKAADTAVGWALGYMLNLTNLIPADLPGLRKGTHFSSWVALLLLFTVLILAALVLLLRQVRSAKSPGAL

[16] = target: P2Y purinoceptor 1 (Meleagris gallopavo) (UniProt P49652); test: Agonist activity by measuring Purinoceptor P2Y1-promoted phospholipase C activity in turkey erythrocyte membranes; format: functional, cell membranes; procedure, shortened: as §3
[17] = target: P2Y purinoceptor 4 (Homo sapiens) (UniProt P51582); test: Agonist activity by measuring inositol phosphate accumulation in 1321N1 human astrocytoma cells stably expressing human P2Y purinoceptor 4; format: functional; procedure, shortened: as §1
[18] = target: T3, P2Y purinoceptor 11 (Homo sapiens); test: Agonist activity by measuring inositol phosphate accumulation in 1321N1 human astrocytoma cells stably expressing human P2Y purinoceptor 11; format: functional; procedure, shortened: as §1

T2 sequence (P41231 whole entry): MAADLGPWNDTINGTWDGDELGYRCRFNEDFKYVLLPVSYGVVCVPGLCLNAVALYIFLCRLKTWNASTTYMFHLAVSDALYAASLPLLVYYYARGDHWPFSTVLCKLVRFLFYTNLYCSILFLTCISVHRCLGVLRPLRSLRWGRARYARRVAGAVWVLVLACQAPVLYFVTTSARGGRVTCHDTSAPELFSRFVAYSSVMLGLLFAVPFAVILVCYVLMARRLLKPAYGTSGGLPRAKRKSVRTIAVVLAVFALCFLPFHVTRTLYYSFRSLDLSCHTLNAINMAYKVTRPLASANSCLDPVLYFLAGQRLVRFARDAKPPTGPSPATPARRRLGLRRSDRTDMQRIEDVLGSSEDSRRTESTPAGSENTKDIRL
T1 sequence (P47900 whole entry): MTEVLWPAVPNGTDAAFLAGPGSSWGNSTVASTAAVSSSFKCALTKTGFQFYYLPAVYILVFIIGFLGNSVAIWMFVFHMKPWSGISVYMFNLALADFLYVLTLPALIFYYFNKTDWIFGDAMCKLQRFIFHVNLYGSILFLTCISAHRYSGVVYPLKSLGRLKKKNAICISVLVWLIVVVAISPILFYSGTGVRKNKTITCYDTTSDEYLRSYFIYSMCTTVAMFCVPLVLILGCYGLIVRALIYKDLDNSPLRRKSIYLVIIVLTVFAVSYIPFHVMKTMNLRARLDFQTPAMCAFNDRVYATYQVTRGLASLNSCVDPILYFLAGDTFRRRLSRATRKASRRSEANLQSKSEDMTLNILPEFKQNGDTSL
P2Y purinoceptor 4 (Homo sapiens), sequence (P51582 whole entry): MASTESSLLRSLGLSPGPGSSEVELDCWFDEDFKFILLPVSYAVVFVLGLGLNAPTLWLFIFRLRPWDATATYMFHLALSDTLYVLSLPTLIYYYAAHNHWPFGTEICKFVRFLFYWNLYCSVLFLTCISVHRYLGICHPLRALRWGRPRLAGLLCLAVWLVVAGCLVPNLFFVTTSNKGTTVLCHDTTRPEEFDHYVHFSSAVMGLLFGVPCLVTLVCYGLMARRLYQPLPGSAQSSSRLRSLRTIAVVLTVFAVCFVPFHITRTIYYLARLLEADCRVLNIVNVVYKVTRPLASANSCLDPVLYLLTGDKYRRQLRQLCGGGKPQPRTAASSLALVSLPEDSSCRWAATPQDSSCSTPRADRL
P2Y purinoceptor 1 (Meleagris gallopavo, UniProt P49652), sequence (P49652 whole entry): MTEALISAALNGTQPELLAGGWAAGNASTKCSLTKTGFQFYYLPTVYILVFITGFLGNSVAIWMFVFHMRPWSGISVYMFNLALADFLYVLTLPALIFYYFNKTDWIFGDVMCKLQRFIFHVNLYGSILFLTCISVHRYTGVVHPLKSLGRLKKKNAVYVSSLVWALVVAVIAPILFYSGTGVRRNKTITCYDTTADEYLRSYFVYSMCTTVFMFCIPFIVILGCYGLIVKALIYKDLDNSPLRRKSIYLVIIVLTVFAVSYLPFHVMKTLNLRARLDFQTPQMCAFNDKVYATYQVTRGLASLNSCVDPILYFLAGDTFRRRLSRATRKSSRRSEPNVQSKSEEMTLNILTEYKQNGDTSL
P2Y purinoceptor 1 (Meleagris gallopavo), sequence (P49652 whole entry): as above

CSc1nc(N)c2ncn(C3C(O)C(O)[C@@]4(COP(=O)(O)OP(=O)(O)OP(=O)(O)O)C[C@@H]34)c2n1 (stereo partly specified)
EC50 [1]: 23 nM | EC50 [2]: 3.7 nM

Nc1nc(Cl)nc2c1ncn2[C@@H]1O[C@H](COP(=O)(O)OP(=O)(O)OP(=O)(O)O)[C@@H](O)[C@H]1O
EC50 [3]: 2300 nM | EC50 [1]: 770 nM | EC50 [2]: 720 nM

C[S+]([O-])c1nc(N)c2ncn(C3O[C@H](COP(=O)(O)O)[C@@H](O)[C@H]3O)c2n1 (stereo partly specified)
NE [4]: inactive | NE [5]: inactive

Nc1ncnc2c1ncn2[C@@H]1O[C@H](COP(=O)(O)OP(=O)(O)CP(=O)(O)O)[C@@H](O)[C@H]1O
NE [6]: inactive | NE [4]: inactive | NE [5]: inactive

Nc1nc(Cl)nc2c1ncn2C1C(O)C(O)[C@@]2(COP(=O)(O)OP(=O)(O)OP(=O)(O)O)C[C@@H]12 (stereo partly specified)
EC50 [3]: 1900 nM | EC50 [1]: 7 nM | EC50 [2]: 3 nM

Nc1ncnc2c1ncn2[C@H]1[C@H](O)[C@H](O)[C@@]2(COP(=O)(O)O)C[C@H]12
Activity [7]: 0.14% | NE [8]: inactive

CNc1ncnc2c1ncn2C1C(O)C(O)[C@@]2(COP(=O)(O)OP(=O)(O)OP(=O)(O)O)C[C@@H]12 (stereo partly specified)
EC50 [3]: 197 nM | EC50 [1]: 33 nM | EC50 [2]: 92 nM

Nc1ncnc2c1ncn2[C@@H]1O[C@H](COP(=O)(O)O)[C@@H](O)[C@H]1O
Activity [7]: 100% | NE [5]: inactive

CSc1nc(N)c2ncn([C@H]3[C@H](O)[C@H](O)[C@@]4(COP(=O)(O)O)C[C@@H]34)c2n1
NE [9]: inactive | EC50 [1]: 590 nM | EC50 [2]: 1190 nM

CSc1nc(N)c2ncn([C@H]3[C@H](O)[C@H](O)[C@@]4(COP(=O)(O)OP(=O)(O)O)C[C@@H]34)c2n1
NE [9]: inactive | NE [10]: inactive | EC50 [1]: 0.4 nM | EC50 [2]: 0.88 nM | % of maximal effect [11]: 54%

CNc1nc(Cl)nc2c1ncn2C1C(O)C(O)[C@@]2(COP(=O)(O)OP(=O)(O)OP(=O)(O)O)C[C@@H]12 (stereo partly specified)
EC50 [3]: 8400 nM | EC50 [1]: 9 nM | EC50 [2]: 6 nM

CSc1nc(N)c2ncn([C@@H]3O[C@H](COP(=O)(O)OP(=O)(O)O)[C@@H](O)[C@H]3O)c2n1
NE [9]: inactive | NE [12]: inactive | NE [13]: inactive

Nc1ncnc2c1ncn2C12CC1C(COP(=O)(O)OP(=O)(O)OP(=O)(O)O)C(O)C2O (stereo unspecified)
Activity [14]: 57% | Activity [15]: 34%

CNC(=O)[C@@]12C[C@@H]1[C@@H](n1cnc3c(NC)nc(Cl)nc31)[C@H](O)[C@@H]2O
NE [5]: inactive

CSc1nc(N)c2ncn([C@@H]3O[C@H](COP(=O)(O)O)[C@@H](O)[C@H]3O)c2n1
NE [9]: inactive | NE [4]: inactive | % of maximal effect [16]: 15%

Nc1ncnc2c1ncn2C1C(O)C(O)[C@@]2(COP(=O)(O)OP(=O)(O)CP(=O)(O)O)C[C@H]12 (stereo partly specified)
NE [12]: inactive | NE [6]: inactive | EC50 [1]: 158 nM | EC50 [2]: 11300 nM

Nc1nc(Cl)nc2c1ncn2[C@H]1[C@H](O)[C@H](O)[C@@]2(COP(=O)(O)O)C[C@@H]12
EC50 [1]: 1890 nM | EC50 [2]: 3900 nM

Nc1ncnc2c1ncn2[C@@]12C[C@@H]1[C@H](COP(=O)(O)O)[C@H](O)[C@@H]2O
Activity [7]: 0%

Nc1nc(Cl)nc2c1ncn2[C@@H]1O[C@H](COP(=O)(O)O)[C@@H](O)[C@H]1O
NE [4]: inactive | NE [5]: inactive

CSc1nc(N)c2ncn([C@@H]3O[C@H](COP(=O)(O)OP(=O)(O)OP(=O)(O)O)[C@@H](O)[C@H]3O)c2n1
EC50 [1]: 34 nM

C[S+]([O-])c1nc(N)c2ncn([C@H]3[C@H](O)[C@H](O)[C@@]4(COP(=O)(O)O)C[C@H]34)c2n1 (stereo partly specified)
EC50 [2]: 36.6 nM

Nc1ncnc2c1ncn2[C@@H]1O[C@H](COP(=O)(O)OP(=O)(O)OP(=O)(O)O)[C@@H](O)[C@H]1O [ADENOSINE TRIPHOSPHATE]
NE [12]: inactive | Activity [14]: 100% | EC50 [3]: 85 nM | Activity [15]: 100%

Nc1ncnc2c1ncn2C1C(O)C(O)C2(COP(=O)(O)OP(=O)(O)OP(=O)(O)O)CC12 (stereo unspecified)
% of maximal effect [17]: 32% | Activity [14]: 52% | EC50 [3]: 91 nM | Activity [15]: 4% | % of maximal effect [18]: 35% | EC50 [2]: 14 nM
